RBBP9 inh: human RBBP9 inhibitors, primary screen, biochemical, fluorescence polarization, FP-Rh probe, HTS. Serine hydrolase RBBP9 (Homo sapiens), O75884. recombinant RBBP9. inhibition, % at 7.94 µM. 220,000 tested, 0.2% active. AID 1515, 2009;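 active means inhibition above the campaign mean of all tested compounds plus 3 SD, cut at about 14% in these data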
Target sequence (O75884 whole entry, looked up): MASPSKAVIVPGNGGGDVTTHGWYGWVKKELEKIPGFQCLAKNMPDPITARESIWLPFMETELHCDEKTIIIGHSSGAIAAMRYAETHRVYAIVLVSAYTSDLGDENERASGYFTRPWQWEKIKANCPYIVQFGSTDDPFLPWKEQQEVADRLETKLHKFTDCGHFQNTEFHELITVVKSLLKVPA
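Measured by: FP readout at 525/598 nm; material: recombinant human RBBP9; also added: Serine-hydrolase probe FP-Rh, 375 nM pre-mixing; medium: Tris buffer pH 8.0, NaCl, Pluronic; replication: one well per compound; doses: one concentration, 7.94 µM nominal, 0.794% DMSO; timing: preincubation 30 min plus labeling 45 min at 25 °C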
TbHK1 inh: Trypanosoma brucei hexokinase 1 inhibitors, primary screen, biochemical, G6PDH-coupled NADH absorbance, MLSCN library | AID 1430, 2008 | 220,000 tested, 0.11% active | recombinant TbHK1, G6PDH-coupled NADH A340 | inhibition, % at 10 µM;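 active means inhibition of 50% or more in the single-dose primary screen; inactive means inhibition below 50%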
PfM18AAP inh-1: PfM18AAP inhibitors, malaria aminopeptidase, primary screen, biochemical, QFRET, recombinant enzyme; 290,000 tested, 1.2% active; inhibition, % at 7.35 µM; AID 1822, 2009; H-Glu-NHMec fluorogenic cleavage;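 active means inhibition above the campaign mean inhibition over all tested compounds plus 3 SD, cut at about 28% in these data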
Hep lipid drop: inhibitors of hepatocyte lipid droplet formation, primary screen, imaging, high-throughput imaging, BODIPY stain | inhibition, % at 6.5 µM | AML12 mouse hepatocytes, oleate lipid droplets | AID 1656, 2009 | 240,000 tested, 0.4% active;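 active means lipid droplet intensity inhibited by at least 50%, with more than 500 cells counted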
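Material – mouse AML12 hepatocyte cell line, fixed after treatment · Compound dosing – one dose, 6.5 µM compound · Times – compound with oleate, overnight · Measured by – Image-based BODIPY and DAPI two-channel analysis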
L929 necroptosis: inhibitors of zVAD-triggered necroptosis, primary screen, L929 cells. L929 zVAD necroptosis rescue, ATP luminescence, 24 h; with zVAD 60 µM. viability rescue, % at 10 µM. 220,000 tested, 0.38% active. AID 1377, 2008;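 active means activation, scaled between plate controls, above about 75%, limit read from the data; inactive means activation under that limit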
TNF death inh: inhibitors of TNF-alpha triggered necroptosis, primary screen, cell-based, Jurkat FADD-/-, single concentration; Jurkat FADD-/- TNF necroptosis rescue, ATP luminescence, 24 h; 0 = TNF only, 100 = no-TNF cells; activation (protection from cell death), % at 10 µM; 220,000 tested, 0.068% active; AID 463075, 2010;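 active means activation, meaning protection from cell death, of at least 50% relative to plate controls; inactive means activation below 50%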;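 further: necroptosis triggered by 40 ng/mL TNF-alpha added together with compound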
zVAD death conf: inhibitors of zVAD-triggered necroptosis in L929, confirmation, L929 cells, duplicate runs; 760 tested, 16% active; activation (protection from necroptosis), % at 10 µM; AID 463117, 2010; L929 zVAD-induced necroptosis rescue, ATP luminescence, 24 h; shares compounds with L929 necroptosis;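 active means mean protection from necroptosis of at least 50% over duplicate tests; inactive means mean protection below 50%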
RBBP9 confirm: human RBBP9 inhibitors, retest, confirmation, biochemical, fluorescence polarization, FP-Rh probe, triplicate; shares compounds with RBBP9 inh; recombinant RBBP9; inhibition, % at 7.94 µM; 410 tested, 36% active;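 active means inhibition above the hit cutoff derived for the primary screen, cut at about 15% in these data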
Lipid drop inh: hepatocyte lipid droplet accumulation inhibitors, confirmation, imaging, AML12 mouse hepatocytes, single concentration, high-content. shares compounds with Hep lipid drop. BODIPY lipid droplet imaging; droplets induced with 100 µM oleic acid. inhibition, % at 5.2 µM. 870 tested, 65% active. AID 463183, 2010;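 active means inhibition of lipid droplet metric at least 50%, with more than 300 cells in each of four replicates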
AML12 cytotox: AML12 hepatocyte cytotoxicity, counter-screen for hepatic lipid droplet formation project, imaging, DAPI nuclear morphology imaging; z-score at 5 µM; shares compounds with Hep lipid drop; AML12 mouse hepatocytes; stronger effect = higher value; cells fed 100 µM oleate overnight; 870 tested, 3% active; AID 463200, 2010; in the data active means z-score above about 6.3;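 further: compound exposure lasted overnight at 37 °C before fixation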
AML12 tox ATP: AML12 hepatocyte cytotoxicity, confirmation, cytotoxicity control for hepatic lipid droplet formation project, cell-based, single concentration | shares compounds with Hep lipid drop | AML12 mouse hepatocyte viability, ATP luminescence; cells loaded with 100 µM oleic acid | cytotoxicity, % at 50 µM | 530 tested, under 10 active | AID 463219, 2010;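 active means cytotoxicity above 50% in each of four replicates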;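 further: compound exposure lasted overnight at 37 °C before the ATP read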
PfM18AAP inh-2: PfM18AAP inhibitors, malaria aminopeptidase, confirmation, biochemical, QFRET, recombinant enzyme, triplicate. AID 2170, 2009. shares compounds with PfM18AAP inh-1. H-Glu-NHMec fluorogenic cleavage. inhibition, % at 7.35 µM. 2,400 tested, 28% active;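 active means mean inhibition over replicate wells above the hit cutoff set for the earlier primary screen, cut at about 29% in these data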
CTSL1 counter: cathepsin L1 inhibitors, retest, confirmation, counter-screen for PFM18AAP inhibitor project, biochemical, QFRET, triplicate. AID 2178, 2009. purified cathepsin L1, Z-Leu-Arg-MCA fluorescence. inhibition, % at 5.96 µM. shares compounds with PfM18AAP inh-1. 2,400 tested, under 10 active;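 active means average inhibition across replicates above the hit cutoff set in the earlier primary screen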
Target sequence (P07711 whole entry, looked up): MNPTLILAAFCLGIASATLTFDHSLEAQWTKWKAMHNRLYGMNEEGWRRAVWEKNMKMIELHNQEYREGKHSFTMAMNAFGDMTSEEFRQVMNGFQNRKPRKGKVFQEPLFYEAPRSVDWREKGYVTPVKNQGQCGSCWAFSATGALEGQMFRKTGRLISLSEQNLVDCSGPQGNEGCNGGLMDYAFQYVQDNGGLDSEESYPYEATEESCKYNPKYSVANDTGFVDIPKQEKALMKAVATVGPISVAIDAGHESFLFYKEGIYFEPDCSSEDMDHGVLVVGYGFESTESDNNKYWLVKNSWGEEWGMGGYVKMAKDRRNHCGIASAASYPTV
Numbers stand for hits; – = inactive; · = no result given. Most compounds without a hit are left out; they make up all but 2% or so of the library.

SMILES | RBBP9 inh | TbHK1 inh | PfM18AAP inh-1 | Hep lipid drop | L929 necroptosis | TNF death inh | zVAD death conf | others
Cc1cnc(NC(=O)c2cc3ccccc3o2)s1 | – | – | – | – | 81 | – | –
O=[N+]([O-])/C(C=Nc1ccccc1O)=C\Nc1ccccc1O | – | – | 34 | – | 87 | – | – | PfM18AAP inh-2=–;CTSL1 counter=–
Cc1ccccc1C(=O)NCCNc1ccc([N+](=O)[O-])cc1 | – | – | – | – | – | – | ·
O=C(/C=C/c1cccc(F)c1)Nc1nccs1 | – | – | – | – | 88 | – | 76
CN1CCN(c2ccccc2NC(=O)c2cc3ccccc3o2)CC1 | – | – | – | · | 78 | – | –
Nc1ccccc1Nc1cc(-c2ccccc2)[nH]n1 | – | – | 39 | – | 91 | – | 89 | PfM18AAP inh-2=–;CTSL1 counter=–
O=C(Nc1ccc(-c2csc(Nc3ccc(Cl)cc3)n2)cc1)c1cccc(C(F)(F)F)c1 | · | – | · | 72 | 82 | – | – | Lipid drop inh=100;AML12 cytotox=–;AML12 tox ATP=–
Cc1ccccc1NC(=O)CSCc1cc(=O)n2ccsc2n1 | · | · | – | – | · | · | ·
COC(C(=O)Nc1ccc(NC(=O)C(OC)c2ccccc2)cc1)c1ccccc1 (stereo unspecified) | · | · | – | – | · | · | ·
COC(=O)c1ccc(NC(=O)Nc2ccc(OC)c(OC)c2)cc1 | – | – | – | – | 82 | – | –
O=C(/C=C/c1cccs1)Nc1nccs1 | – | – | – | – | 79 | – | –
COCCCNC(=S)NNC(=O)c1ccccn1 | – | – | – | – | – | – | ·
Cc1ccc(/C=C/C(=O)Nc2nccs2)o1 | – | – | – | – | 79 | – | –
COc1cccc(CNC(=O)c2cc(S(=O)(=O)N3CCOCC3)cn2C)c1 | · | · | – | – | · | · | ·
CN(C)CCCNS(=O)(=O)c1ccc(N2CCN(Cc3ccc4c(c3)OCO4)CC2)c([N+](=O)[O-])c1 | · | · | – | – | · | · | ·
O=C(c1ccco1)N1CCN(CC2CC3C=CC2C3)CC1 (stereo unspecified) | – | – | – | – | – | – | ·
CC(=O)N1c2ccc(S(=O)(=O)N3CCC(C(=O)NCc4ccc(N(C)C)cc4)CC3)cc2CC1C (stereo unspecified) | · | · | – | – | · | · | ·
COc1ccccc1NC(=O)NC1(C(=O)N2CCC(C)CC2)CCCCC1 | · | · | – | – | · | · | ·
Cc1ccc(NC(=O)c2ccccc2)cc1 | – | – | – | · | – | – | ·
CC1CCCCC1NC(=O)Cn1nnc(-c2ccc(Cl)cc2)n1 (stereo unspecified) | – | – | – | – | 78 | – | –
Cc1ccc(/C=N/NC(=O)CNC(=O)c2cccc([N+](=O)[O-])c2C)o1 | – | – | – | – | – | – | ·
S=C(NC1CC1)NC1CCCc2ccccc21 (stereo unspecified) | – | – | – | – | – | – | ·
CCC(C)C(NC(N)=O)C(=O)Nc1ccc(C(=O)OC)cc1 (stereo unspecified) | – | – | – | – | 78 | – | –
Cc1nc2ncccn2c1-c1csc(Nc2ccc(O)cc2)n1 | – | – | 41 | – | 88 | – | – | PfM18AAP inh-2=43;CTSL1 counter=–
O=C(/C=C\c1ccccc1)Nc1nccs1 | – | – | – | – | 103 | – | –
SMILES | RBBP9 inh | TbHK1 inh | PfM18AAP inh-1 | Hep lipid drop | L929 necroptosis | TNF death inh | zVAD death conf | others
CCn1c(NC(=O)c2cccs2)nc2ccccc21 | – | – | – | · | 81 | – | –
CC1CCCC(C)N1C(=O)CN1C(=O)C(C)(C)Oc2ccc(C(=O)NC3CCCC3)cc21 (stereo unspecified) | – | – | – | – | – | – | ·
O=[N+]([O-])c1ccc(Cl)c(-c2ccc(/C=N/n3cnnc3)o2)c1 | · | · | – | – | · | · | ·
COC(=O)c1ccc(COC(=O)c2ccc(SC)cc2OC)cc1 | – | – | – | – | – | – | ·
O=C(Cn1nnc(-c2ccc(Cl)cc2)n1)NC1CCN(Cc2ccccc2)CC1 | – | – | – | · | – | – | ·
O=C(NCCN1C(=O)C2C3C=CC(C3)C2C1=O)Nc1ccc(Br)cc1 (stereo unspecified) | – | – | – | · | 76 | – | –
O=c1nc2cccc3c2=c(/c1=C(\O)c1ccccc1)c1ccccc1c3=O | – | – | – | – | 80 | – | –
CC1CCN(C(=O)CSc2nc(C(C)C)nc3c2c(=O)n(C)c(=O)n3C)CC1 | · | · | – | – | · | · | ·
Cn1ncc2c(Nc3ccc4ccccc4c3)ncnc21 | – | – | – | · | 92 | – | –
Cc1ccc(Nc2nc(-c3ccc(O)c(O)c3)cs2)nc1 | 22 | – | 63 | – | 79 | – | – | RBBP9 confirm=46;PfM18AAP inh-2=43;CTSL1 counter=–

Source: PubChem (several laboratories)
